# Experimental data reported in ChEMBL document CHEMBL2150890, “Antioxidant properties of Mannich bases” (Bioorg Med Chem Lett, 2012).
# The source made the active and inactive calls. The rule behind the calls is not given here.
# Experiments:
# [1] = Antioxidant activity of the compound assessed as phosphate/Mo5 complex formation at 6.25 to 100 uM after 90 mins; type: functional
# Method in brief: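 Phosphomolybdenum method: compound incubated with 0.6 M H2SO4, 28 mM sodium phosphate and 4 mM ammonium molybdate at 95 °C for 90 min. After cooling to room temperature, absorbance read at 695 nm against a blank. Result expressed as vitamin C equivalent; three independent experiments, mean ± SD.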
# [2] = system: Radical scavenging activity; assay: Antioxidant activity of the compound assessed as DPPH radical scavenging activity at 50 uM; type: functional
# Method in brief: (§1)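 Scavenging of the DPPH radical read by absorbance at 520 nm. % scavenging = (A_blank − A_sample)/A_blank × 100. Scavenging also followed at 0.5, 1, 2, 4, 6, 12 and 24 h. Three independent experiments, mean ± SD, one-way ANOVA.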
# [3] = Antioxidant activity of the compound in phosphate buffer at pH 6.6 assessed as potassium ferric cyanide ion reducing activity at 6.25 to 100 uM after 20 mins; type: functional; parameters: scale not given: the % may be the effect or the level left
# Method in brief: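 Ferricyanide reducing power: sample in 0.2 M phosphate buffer, pH 6.6, incubated with 1% w/v potassium ferricyanide at 50 °C for 20 min. Reducing effect expressed relative to vitamin C; three independent experiments, mean ± SD.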
# [4] = system: Radical scavenging activity; assay: Antioxidant activity of the compound assessed as DPPH radical scavenging activity; type: functional; method in brief: as §1
# RAW264.7 [5] = assay: Antioxidant activity in mouse RAW264.7 cells assessed as inhibition of H2O2-induced intracellular ROS formation after 30 mins in dark prior to H2O2 challenge measured after 30 mins post H2O2 challenge by H2DCF-DA based flow cytometry; type: functional, cell-based
# Method in brief: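 RAW 264.7 cells grown in DMEM/10% FBS at 37 °C, 5% CO2. Loaded with 20 µM H2DCF-DA in HBSS for 30 min, then compound (50 and 100 µM) in HBSS for 30 min at 37 °C in the dark. H2O2 challenge for 30 min, cells scraped and filtered, flow cytometry at 488 nm excitation. Geometric mean fluorescence reported; three independent experiments, mean ± SD.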
# RAW264.7 [6] = assay: Cytotoxicity against mouse RAW264.7 cells up to 100 uM after 24 hrs by MTT assay; type: cell-based; conditions: raw264.7, 24 h
# Method in brief: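 RAW 264.7 cells (DMEM, 10% FBS, 2 mM glutamine, penicillin/streptomycin; 37 °C, 5% CO2) seeded at 1 × 10^4 cells/well. After 24 h, treated with a range of compound concentrations for 24 h. MTT (1 mg/mL) added for 4 h, formazan dissolved in DMSO, absorbance read at 540 nm.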
# [7] = Ratio of alpha-tocopherol IC50 to compound IC50 for antioxidant activity of the compound assessed as DPPH radical scavenging activity
Compound,Activity [1] [%],Activity [2],Activity [3],IC50 [4] [µM],inhibition (RAW264.7 [5]),Activity (RAW264.7 [6]),Ratio IC50 [7]
COc1cc([C@H]2N[C@@H](c3ccc(O)c(OC)c3)[C@H]3CCC[C@H]2C3=O)ccc1O,56.8,80%,116%,–,–,–,–
O=C1[C@@H]2CCC[C@@H]1[C@H](c1ccc(O)c(O)c1)N[C@@H]2c1ccc(O)c(O)c1,62.3,80%,163%,26.1,Dose-dependent effect,Non-toxic,1
O=C1O[C@H]([C@@H](O)CO)C(O)=C1O,–,Active,Active,–,–,–,–
COc1cc(/C=C/C(=O)CC(=O)/C=C/c2ccc(O)c(OC)c2)ccc1O [CURCUMIN],–,–,–,35.1,–,–,–
Cc1c(C)c2c(c(C)c1O)CC[C@@](C)(CCC[C@H](C)CCC[C@H](C)CCCC(C)C)O2 [ALPHA-TOCOPHEROL],–,Active,–,59,–,–,–
Oc1ccccc1O [CATECHOL],–,–,–,36,–,–,–
